ChEMBL document CHEMBL1154414, “In vitro and in vivo activities of T-705 against arenavirus and bunyavirus infections” (Antimicrob Agents Chemother, 2007)

Assays:
Punta Toro virus [1] = assay: Antiviral activity against 50 PFU Punta Toro virus Adames infected C57BL/6 mouse assessed as animals with detectable virus level in serum at 10 mg/kg, po twice daily administered 24 hrs post viral challenge measured on day 3 of viral infection; type: functional
Procedure, shortened: (§1)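 T-705 was suspended in 0.4% carboxymethylcellulose and given by oral gavage twice daily. Mice were infected subcutaneously with PTV. Five mice per group (10 placebo) were sacrificed on day 3 or 4. Liver homogenate or serum was serially diluted onto triplicate LLC-MK2 monolayers, and CPE was read at 6–8 days. The detection limit was 2.8 log10 CCID50 per 0.1 g liver or 0.1 ml serum.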

Punta Toro virus [2] = assay: Antiviral activity against Punta Toro virus Adames infected Syrian golden hamster assessed as mean viral titer per 0.1 mL of serum at 30 mg/kg, po twice daily administered 4 hrs before viral challenge measured on day 4 of viral infection; type: functional
Procedure, shortened: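 Hamsters received twice-daily oral gavage doses (0.4% CMC) after subcutaneous challenge with 50 PFU. Five per group were killed on day 3 or 4. Liver homogenate or serum was serially diluted onto triplicate LLC-MK2 wells, CPE was read at 6-8 days, and the 50% endpoint was taken. Range was 2.8-9.5 log10 CCID50/0.1 g or 0.1 ml, with undetectable assigned <2.8.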

Punta Toro virus [3] = assay: Antiviral activity against Punta Toro virus Adames infected Syrian golden hamster assessed as mean serum ALT levels at 30 mg/kg, po twice daily administered 4 hrs before viral challenge measured on day 4 of viral infection; type: functional
Procedure, shortened: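 Hamsters were challenged subcutaneously with 50 PFU and dosed twice daily by oral gavage in 0.4% CMC. Five per group were sacrificed on day 3 or 4. Livers were scored 0-4 for icterus, and serum ALT was measured by kinetic assay against three sham-infected baseline animals.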

Pichinde virus [4] = assay: Antiviral activity against Pichinde virus An 4763 infected Syrian golden hamster assessed as animals with detectable virus level in serum at 20 mg/kg, po twice daily for 7 days administered 72 hrs post viral-challenge measured on day 7 of viral infection; type: functional
Procedure, shortened: (§2)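 Hamsters (groups of 15, placebo 25-30) were dosed orally by gavage twice daily (drug suspended in 0.4% CMC) after bilateral intraperitoneal challenge with 65 PFU. Five per group were killed on day 7. Liver homogenate or serum was serially diluted onto triplicate B-SC-1 wells, CPE was read at 6-8 days, and the 50% endpoint was taken. Range was 2.8-9.5 log10 CCID50/0.1 g or 0.1 ml, with undetectable assigned <2.8.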

Punta Toro virus [5] = assay: Antiviral activity against 5000 PFU Punta Toro virus Adames infected C57BL/6 mouse assessed as animals with detectable virus level in liver at 30 mg/kg, po twice daily administered 24 hrs post viral challenge measured on day 3 of viral infection; type: functional
Procedure, shortened: (§3)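 Mice were infected subcutaneously with PTV and dosed by oral gavage twice daily; 5 per group (10 placebo) were killed on day 3 or 4. Liver homogenate or serum was serially diluted onto triplicate LLC-MK2 monolayers, and CPE was read 6–8 days later. 50% endpoints gave log10 CCID50 per 0.1 g liver or 0.1 ml serum. Detection range was 2.8–9.5; undetectable samples were assigned <2.8.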

Pichinde virus [6] = assay: Antiviral activity against Pichinde virus An 4763 infected Syrian golden hamster assessed as animals with detectable virus level in liver at 40 mg/kg, po twice daily for 7 days administered 4 hrs before viral-challenge measured on day 7 of viral infection; type: functional
Punta Toro virus [7] = assay: Antiviral activity against 5000 PFU Punta Toro virus Adames infected C57BL/6 mouse assessed as mean viral titer per 0.1 mL of serum at 30 mg/kg, po twice daily administered 24 hrs post viral challenge measured on day 3 of viral infection; type: functional; procedure, shortened: as §3
Pichinde virus [8] = assay: Antiviral activity against Pichinde virus An 4763 infected Syrian golden hamster assessed as mean viral titer per 0.1 mL of serum at 50 mg/kg, po twice daily for 7 days administered 24 hrs post viral-challenge measured on day 7 of viral infection; type: functional; procedure, shortened: as §2
Punta Toro virus [9] = assay: Antiviral activity against 5000 PFU Punta Toro virus Adames infected C57BL/6 mouse assessed as mean day of death at 30 mg/kg, po twice daily for 5 days administered 24 hrs post viral challenge; type: functional
Procedure, shortened: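 PTV was inoculated subcutaneously into mice in groups of 15 (25–30 placebo). Dosing was by oral gavage twice daily for 5–7 days, with T-705 suspended in 0.4% CMC and ribavirin in saline. Remaining animals were observed 21–28 days for survival and day of death. Test doses had first been checked for tolerance in uninfected animals.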

Pichinde virus [10] = assay: Antiviral activity against Pichinde virus An 4763 infected Syrian golden hamster assessed as animals with detectable virus level in liver at 20 mg/kg, po twice daily for 7 days administered 72 hrs post viral-challenge measured on day 7 of viral infection; type: functional; procedure, shortened: as §2
Pichinde virus [11] = assay: Antiviral activity against Pichinde virus An 4763 infected Syrian golden hamster assessed as mean serum ALT levels at 40 mg/kg, po twice daily for 7 days administered 4 hrs before viral-challenge measured on day 7 of viral infection; type: functional
Procedure, shortened: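 Hamsters were challenged intraperitoneally (bilateral, 65 PFU) and given twice-daily oral gavage doses (0.4% CMC vehicle). Five per group were sacrificed on day 7 and serum was collected. Serum ALT activity was measured by kinetic assay. Three sham-infected animals set the baselines.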

Punta Toro virus [12] = assay: Antiviral activity against 5000 PFU Punta Toro virus Adames infected C57BL/6 mouse assessed as mean viral titer per 0.1 g of liver at 10 mg/kg, po twice daily administered 24 hrs post viral challenge measured on day 3 of viral infection; type: functional; procedure, shortened: as §3
Punta Toro virus [13] = assay: Antiviral activity against 500 PFU Punta Toro virus Adames infected C57BL/6 mouse assessed as animals with detectable virus level in serum at 30 mg/kg, po twice daily administered 24 hrs post viral challenge measured on day 3 of viral infection; type: functional; procedure, shortened: as §1
Punta Toro virus [14] = assay: Antiviral activity against Punta Toro virus Adames infected Syrian golden hamster assessed as mean viral titer per 0.1 g of liver at 30 mg/kg, […] measured on day 4 of viral infection; type: functional; details: route oral
Punta Toro virus [15] = assay: Antiviral activity against 50 PFU Punta Toro virus Adames infected C57BL/6 mouse assessed as animals with detectable virus level in liver at 30 mg/kg, po twice daily administered 24 hrs post viral challenge measured on day 3 of viral infection; type: functional; procedure, shortened: as §1
Punta Toro virus [16] = assay: Antiviral activity against Punta Toro virus Adames infected Syrian golden hamster assessed as animals with detectable virus level in liver at 30 mg/kg, […] measured on day 4 of viral infection; type: functional; details: route oral
Pichinde virus [17] = assay: Antiviral activity against Pichinde virus An 4763 infected Syrian golden hamster assessed as mean day of death at 20 mg/kg, po twice daily for 7 days administered 24 hrs post viral-challenge; type: functional
Procedure, shortened: (§4)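 Groups of 15 hamsters (placebo 25-30) were challenged intraperitoneally (bilateral, 65 PFU) and dosed twice daily by oral gavage in 0.4% CMC for 5 to 7 days.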

Pichinde virus [18] = assay: Antiviral activity against Pichinde virus An 4763 infected Syrian golden hamster assessed as mean day of death at 40 mg/kg, po twice daily for 7 days administered 4 hrs before viral-challenge; type: functional; procedure, shortened: as §4
Pichinde virus [19] = assay: Antiviral activity against Pichinde virus An 4763 infected Syrian golden hamster assessed as animals with detectable virus level in serum at 50 mg/kg, po twice daily for 7 days administered 72 hrs post viral-challenge measured on day 7 of viral infection; type: functional; procedure, shortened: as §2
[20] = system: Sandfly fever Naples virus; assay: Antiviral activity against Sandfly fever Naples virus assessed as inhibition of virus-induced visual cytopathic effect after 3 to 5 days; type: functional, organism-based
Procedure, shortened: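 Virus in medium with 2% FBS was used at the CCID50 that gave maximal CPE. Half-log drug dilutions (DMSO stock, ≤1% DMSO at the top concentration) were added at infection. EC50 was derived by regression analysis.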

SMILES	Activity (Punta Toro virus [1]) [%]	log10CCID50 (Punta Toro virus [2])	Activity (Punta Toro virus [3]) [IU/L]	Activity (Pichinde virus [4]) [%]	Activity (Punta Toro virus [5]) [%]	Activity (Pichinde virus [6]) [%]	log10CCID50 (Punta Toro virus [7])	log10CCID50 (Pichinde virus [8])	Activity (Punta Toro virus [9]) [days]	Activity (Pichinde virus [10]) [%]	Activity (Pichinde virus [11]) [IU/L]	log10CCID50 (Punta Toro virus [12])	Activity (Punta Toro virus [13]) [%]	log10CCID50 (Punta Toro virus [14])	Activity (Punta Toro virus [15]) [%]	Activity (Punta Toro virus [16]) [%]	Activity (Pichinde virus [17]) [days]	Activity (Pichinde virus [18]) [days]	Activity (Pichinde virus [19]) [%]	EC50 [20] [µM]
NC(=O)c1nc(F)cnc1O [FAVIPIRAVIR]	100	<4.5	25	100	20	20	<3.3	<5.1	5	100	30	<2.9	80	<3.5	40	40	9.5	11	100	115
NC(=O)c1ncn([C@@H]2O[C@H](CO)[C@@H](O)[C@H]2O)n1 [RIBAVIRIN]	60	<2.8	13	100	20	20	<4.2	<3.5	5	100	30	<2.8	80	<2.8	20	0	18	11	100	90
